# esBAF inh: inhibitors of esBAF chromatin remodeling in mouse ES cells; reporter increase, % at 12.5 µM; Bmi1-luciferase knock-in reporter, 24 h; 100% = twice the neutral-well signal; actives 2% (n = 350,000); in the data active = activation above about 40%; inconclusive = no clear call, values can overlap the other calls;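 also: 0% = median of the plate's neutral control wells and 100% = double that signal; a rise in the Bmi1 reporter signal indicates esBAF inhibition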
# Vif inh: HIV Vif inhibition; HEK293T cells, Vif self-association by quenched fluorescence, imaging, 24 h; inhibition, % at 7.49 µM; actives 0.35% (n = 340,000); in the data active = inhibition above about 50%, passing the limit was not always enough; inconclusive = no clear call, values can overlap the other calls; inactive = below about 31%
# Wnt act: activators of Wnt/beta-catenin signaling; Wnt/beta-catenin reporter cell assay, activator, plate reader; activation, % at 9.35 µM; actives 1.2% (n = 300,000); in the data active = activation above about 30%, passing the limit was not always enough; inconclusive = no clear call, values can overlap the other calls;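 also: 0% = neutral control wells and 100% = positive control wells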
# MITF act: activators of MITF-driven TRPM1 promoter activity in SK-MEL-5 cells. actives 0.75% (n = 300,000). SK-MEL-5 TRPM1-promoter luciferase, 24 h; % of positive control, neutral wells = 0. activation, % at 12.5 µM. AID 588334;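 active = mean activation of at least 80% with every replicate also reaching 80%; inconclusive = mean reaches 80% but some replicate falls short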;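 also: 0% = neutral control wells and 100% = parthenolide positive control wells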
# XiGFP reactiv: X-chromosome reactivation activator. XiGFP mouse fibroblasts, % GFP-positive cells imaging, 3 d; cells co-treated with 5-aza-dC sensitizer; scaled so ellipticine positive control = 100%. activation, % at 7.58 µM. actives 0.055% (n = 360,000);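 active = mean normalized replicate activation at least 10% and every replicate at or above 10%; inconclusive = only one of the two criteria met; inactive = mean below 10% and not all replicates reach 10%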;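 also: 0% = median of on-plate neutral control wells and 100% = ellipticine 6 µM median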
#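 Schedule: 3 d treatment, 15 min room-temperature fixation; system: 68-5-11 XiGFP fibroblast line; buffer or medium: DMEM plus 5-aza-dC sensitizer; control set: ellipticine 6 µM positive control; compound: one concentration, pinned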
# Ring1 derepress: esBAF inhibition confirmed by Ring1 de-repression | shares compounds with esBAF inh | mouse ESC E14, Ring1 mRNA RT-qPCR fold change | fold change at 33 µM | 550 tested, under 10 active | AID 743176;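 active = Ring1 gene expression raised more than 2-fold over untreated cells in both replicates at either tested dose; inconclusive = only one replicate above 2-fold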;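 also: Ring1 transcript normalised to actin housekeeping signal by TaqMan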
# Fgf4 repress: confirmation of esBAF inhibitors: Fgf4 repression in mouse ESCs. shares compounds with esBAF inh. mouse ESC E14, Fgf4 mRNA qPCR fold change; active compounds read low. Fgf4 expression fold change at 33 µM. actives 4% (n = 550);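 active = Fgf4 expression under 0.8 fold of control in both repeat measurements at one or both tested doses; inconclusive = under 0.8 fold in just a single repeat measurement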;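 also: Fgf4 transcript normalised to actin in duplex TaqMan qPCR; cells exposed to compound for 24 h before lysis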
# esBAF Bmi1 qPCR: confirmation of esBAF inhibitors: Bmi1 de-repression in mouse ESCs; 550 tested, under 10 active; mouse ESE14 ES cells, Bmi1 mRNA qPCR fold; active compounds read high; AID 743180; fold change at 33 µM; shares compounds with esBAF inh;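 active = Bmi1 expression fold change above 6 at either tested concentration, seen in replicate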;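 also: higher fold means more Bmi1 de-repression and stronger esBAF inhibition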
# A549 cytotox: kills or reduces viability of A549 cells. 550 tested, under 10 active. A549 cytotoxicity, plate reader. cell viability change % (negative = cytotoxic), % at 25 µM, hits read low. shares compounds with esBAF inh; call rule not given here
# HepG2 cytotox SP: HepG2 cell cytotoxicity at single point. activity change, negative = inhibition, % at 25 µM. plate reader; active compounds read low. shares compounds with esBAF inh. actives 4% (n = 550); in the data active = activity change below about -50%
# HEK293 cytotox SP: kills or reduces viability of HEK293 cells | shares compounds with esBAF inh | HEK293 cytotoxicity, plate reader | activity change, negative = inhibition, % at 25 µM, hits read low | actives 3% (n = 550) | AID 743190; in the data active = activity change below about -38%, passing the limit was not always enough
# * marks the source's active call; other numbers are inactive results; u = inconclusive; x = not tested or not shown. In the library only some 2.6% were active in any assay of this set; here they are far more common.
SMILES,esBAF inh,Vif inh,Wnt act,MITF act,XiGFP reactiv,Ring1 derepress,Fgf4 repress,esBAF Bmi1 qPCR,A549 cytotox,HepG2 cytotox SP,HEK293 cytotox SP
Nc1nc(SCc2ccccc2)cc(SCc2ccccc2)n1,65.2*,-0.4,39.0*,54.0,0.1,1.14,1.08,1.66,-12.4,1.1,-3.6
C[C@H](NC(=O)C[C@@H]1CC[C@@H](NC(=O)C2CC2)[C@H](CO)O1)c1ccccc1,1.9,x,x,x,-1.1,x,x,x,x,x,x
CCOC(=O)C1CCCCN1C(=O)c1oc2c(Cl)cc(C)cc2c1C (configuration not stated),2.2,-9.7,-1.1,4.9,-0.1,x,x,x,x,x,x
Cc1ccccc1/C=N/Nc1nc2ccccc2[nH]1,x,-10.0,8.4,34.5,0.0,x,x,x,x,x,x
CC(C)(C)C(=O)N1CCN(c2nc3ccc(Br)cc3s2)CC1,92.6*,-0.8,2.5,44.9,0.1,1.06,0.996,1.7,-3.2,9.9,-26.7
O=C(/C=N/NC(=O)c1ccc(Cl)cc1Cl)c1ccccc1,59.1*,-0.7,49.1*,43.3,-0.1,1.41,1.1,1.47,-3.0,-28.3,-6.4
O=C1CCCc2cc3c(ccc4ccccc43)cc21,75.0*,-11.4,-3.3,43.4,0.1,0.845,0.815,1.2,-6.8,-38.7,16.0
O=C(Nc1ccc(Cl)c(Cl)c1)Nc1ccccc1O,73.6*,8.8,10.0,x,0.0,1.65,u,1.73,4.6,-5.5,3.8
Cc1cccc(NC(=O)N2CCN(Cc3ccc(Cl)cc3)CC2)c1,2.0,-5.3,0.4,-12.8,0.0,x,x,x,x,x,x
C/C=C/c1ccc2c(c1)O[C@@H](CN(C)C(=O)C1CCC1)[C@H](C)CN([C@H](C)CO)S2(=O)=O,x,x,x,x,-1.0,x,x,x,x,x,x
CC1=C(C(=O)OCc2ccccc2)C(c2ccc(Br)cc2)NC(=O)N1CCCC(=O)O (configuration not stated),x,x,-1.1,x,-0.2,x,x,x,x,x,x
Cn1c(/C=C/c2ccc(Br)cc2)nc2ccccc2c1=O,74.5*,4.3,16.7,79.1,0.5,1.28,u,1.58,6.4,5.8,9.2
COc1ccc(OC)c(S(=O)(=O)N2CCN(CC(O)CN3CCOCC3)CC2)c1 (configuration not stated),-13.1,0.9,-0.9,1.5,0.0,x,x,x,x,x,x
Oc1ccc(-c2nccc(-c3ccccn3)n2)cc1,59.6*,-7.1,24.1,100.9*,0.3,1.29,1.03,1.4,2.2,8.8,10.9
C[C@@H]1CN([C@@H](C)CO)C(=O)c2cc(NC(=O)Cc3ccccc3)ccc2O[C@@H](C)CCCCO[C@@H]1CN(C)C(=O)CCCN(C)C,x,x,x,x,-0.1,x,x,x,x,x,x
COc1ccc2oc3cc(Cl)ccc3c(=O)c2c1,79.6*,x,3.6,x,0.1,1.1,u,1.43,8.4,-30.3,-10.4
O=C(CC1SC(=O)N(c2ccccc2)C1=O)Nc1ccccc1 (configuration not stated),x,-2.8,x,-2.2,x,x,x,x,x,x,x
O=C(COc1ccc(/C=N/NC(=O)c2cc3ccccc3o2)cc1Br)Nc1ccccc1,u,x,x,-92.9,x,0.857,u,5.08,-121.3*,-75.3*,-121.0*
COc1ccc(C2=NNC(=O)CC2)cc1,x,-3.4,-6.0,-8.0,0.2,x,x,x,x,x,x
COC(=O)c1ccc2[nH]c(C(C)(C)O)c(C)c2c1,56.8*,2.6,19.6,74.9,0.0,1.41,1,1.39,-0.8,-13.5,-3.6
CCOc1ccc(NC(=O)c2nn(C)cc2Br)cc1,34.2,5.3,x,53.2,x,x,x,x,x,x,x
CCCN1C[C@H](C)[C@@H](OC)CN(C)C(=O)c2cc(NC(=O)c3cccc(OC)c3)ccc2OC[C@@H]1C,5.9,x,x,x,0.2,x,x,x,x,x,x
